Source: ChEMBL document CHEMBL4387704, “Design, synthesis and biological evaluation of novel isoindolinone derivatives as potent histone deacetylase inhibitors” (Eur J Med Chem, 2019)

How the values were obtained:
[1] = system: SR; experiment: Growth inhibition of human SR cells assessed as cell growth inhibition at 10 uM incubated for 48 hrs by sulforhodamine B assay; format: functional; conditions: read-out: GI
[2] = system: COLO 205; experiment: Growth inhibition of human COLO205 cells assessed as cell growth inhibition at 10 uM incubated for 48 hrs by sulforhodamine B assay; format: functional; conditions: COLO 205, 48 h, read-out: GI
[3] = system: NCI-H460; experiment: Growth inhibition of human NCI-H460 assessed as cell growth inhibition at 10 uM incubated for 48 hrs by sulforhodamine B assay; format: functional; conditions: NCI-H460, 48 h, read-out: GI
[4] = species: Homo sapiens; experiment: Selectivity index, ratio of IC50 of HDCA11 (unknown origin) to IC50 of HDCA1 (unknown origin)
[5] = Clearance in Sprague-Dawley rat at 1 mg/kg, iv by LC-MS/MS analysis; format: ADME, organism-based; conditions: in vivo
Outline: (§1)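 Male SD rats, 199-214 g, three per route. Single iv dose of 1 mg/kg or oral dose of 10 mg/kg. About 200 μL blood drawn from the jugular vein into heparinized tubes at set times, then spun to plasma. 30 μL plasma precipitated with CH3CN containing verapamil and glibenclamide as internal standards. Plasma drug level measured by LC-MS/MS.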

[6] = AUC (0 to infinity) in Sprague-Dawley rat at 10 mg/kg, po by LC-MS/MS analysis; format: ADME, organism-based; parameters: dose 10 mg/kg, time infinity, route oral; conditions: in vivo; outline: as §1
[7] = Metabolic stability in dog liver microsomes assessed as half life at 1 uM preincubated for 10 mins followed by NADPH addition measured upto 60 mins by LC-MS/MS analysis; format: ADME, Canis lupus familiaris, Microsome
Outline: (§2)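 Liver microsomes from male SD rat, dog or human at 0.5 mg/mL in 100 mM potassium phosphate pH 7.4 with 1 μM compound. Prewarmed 37 °C 10 min, started with 1 mM NADPH. Stopped at 0, 5, 10, 20, 40, 60 min with cold methanol containing glibenclamide internal standard; supernatant by LC–MS/MS; T1/2 and CLint derived.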

[8] = system: OVCAR-3; experiment: Growth inhibition of human OVCAR3 cells assessed as cell growth inhibition at 10 uM incubated for 48 hrs by sulforhodamine B assay; format: functional; conditions: OVCAR-3, 48 h, read-out: GI
[9] = system: RPMI-8226; experiment: Growth inhibition of human RPMI8226 cells assessed as cell growth inhibition at 10 uM incubated for 48 hrs by sulforhodamine B assay; format: functional; conditions: RPMI-8226, 48 h, read-out: GI
[10] = Metabolic stability in dog liver microsomes assessed as internal clearance at 1 uM preincubated for 10 mins followed by NADPH addition measured upto 60 mins by LC-MS/MS analysis; format: ADME, Canis lupus familiaris, Microsome; conditions: read-out: CLH; outline: as §2
[11] = Metabolic stability in rat liver microsomes assessed as internal clearance at 1 uM preincubated for 10 mins followed by NADPH addition measured upto 60 mins by LC-MS/MS analysis; format: ADME, Microsome; conditions: read-out: CLH; outline: as §2
[12] = system: MDA-MB-468; experiment: Growth inhibition of human MDA-MB-468 cells assessed as cell growth inhibition at 10 uM incubated for 48 hrs by sulforhodamine B assay; format: functional; conditions: MDA-MB-468, 48 h, read-out: GI
[13] = system: UACC-62; experiment: Growth inhibition of human UACC62 cells assessed as cell growth inhibition at 10 uM incubated for 48 hrs by sulforhodamine B assay; format: functional; conditions: UACC-62, 48 h, read-out: GI
[14] = system: RXF 393; experiment: Growth inhibition of human RXF393 cells assessed as cell growth inhibition at 10 uM incubated for 48 hrs by sulforhodamine B assay; format: functional; conditions: RXF 393, 48 h, read-out: GI
[15] = system: OVCAR-8; experiment: Growth inhibition of human OVCAR8 cells assessed as cell growth inhibition at 10 uM incubated for 48 hrs by sulforhodamine B assay; format: functional; conditions: OVCAR-8, 48 h, read-out: GI
[16] = target: Histone deacetylase 1 (Homo sapiens, UniProt Q13547); experiment: Inhibition of HDAC1 (unknown origin) using Fluor de Lys substrate by fluorescence assay relative to control; conditions: read-out: IC50
[17] = species: Homo sapiens; experiment: Selectivity index, ratio of IC50 of HDCA8 (unknown origin) to IC50 of HDCA1 (unknown origin)
[18] = system: HCC 2998; experiment: Growth inhibition of human HCC2998 cells assessed as cell growth inhibition at 10 uM incubated for 48 hrs by sulforhodamine B assay; format: functional; conditions: HCC 2998, 48 h, read-out: GI
[19] = target: Class 1 histone deacetylase (Homo sapiens) (UniProt Q13547+O15379+Q92769+Q9BY41); experiment: Inhibition of class I HDAC in human MCF7 cells assessed as increase in cellular histone H3 acetylation levels incubated for 24 hrs by Western blot; format: cell-based
Outline: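 MCF-7 cells (1×10^6) seeded overnight, treated 24 h at 0.25, 2.5 or 25 μM. Lysed with protease inhibitor (EDTA-free); 30 µg total protein run on SDS-PAGE, blotted to nitrocellulose, probed for acetyl-H3, ECL detection.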

[20] = system: SN12C; experiment: Growth inhibition of human SN12C cells assessed as cell growth inhibition at 10 uM incubated for 48 hrs by sulforhodamine B assay; format: functional; conditions: read-out: GI
[21] = AUC (0 to t) in Sprague-Dawley rat at 1 mg/kg, iv by LC-MS/MS analysis; format: ADME, organism-based; conditions: in vivo
[22] = target: Histone deacetylase 8 (Homo sapiens, UniProt Q9BY41); experiment: Inhibition of HDAC8 (unknown origin) using Fluor de Lys substrate by fluorescence assay relative to control
Outline: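 Recombinant HDAC isoform assays run by a contract lab. Compounds in DMSO, 10-dose IC50 mode, 3-fold serial dilution from 50 μM. Duplicate runs; IC50 from curve fitting.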

[23] = system: NCI-H522; experiment: Growth inhibition of human NCI-H522 cells assessed as cell growth inhibition at 10 uM incubated for 48 hrs by sulforhodamine B assay; format: functional; conditions: NCI-H522, 48 h, read-out: GI
[24] = system: UO-31; experiment: Growth inhibition of human UO31 cells assessed as cell growth inhibition at 10 uM incubated for 48 hrs by sulforhodamine B assay; format: functional; conditions: UO-31, 48 h, read-out: GI
[25] = Terminal half life in Sprague-Dawley rat at 1 mg/kg, iv by LC-MS/MS analysis; format: ADME, organism-based; conditions: in vivo, read-out: beta t1/2 (converted)
Outline: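 Male SD rats (199-214 g), three per route, single dose 1 mg/kg iv or 10 mg/kg po. Jugular blood (~200 μL) into heparinized tubes at set times; plasma by centrifugation, protein precipitation with acetonitrile containing verapamil and glibenclamide; drug measured by LC-MS/MS.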

[26] = system: MOLT-4; experiment: Growth inhibition of human MOLT4 cells assessed as cell growth inhibition at 10 uM incubated for 48 hrs by sulforhodamine B assay; format: functional; conditions: MOLT-4, 48 h, read-out: GI
[27] = system: MCF7; experiment: Growth inhibition of human MCF7 cells assessed as cell growth inhibition at 10 uM incubated for 48 hrs by sulforhodamine B assay; format: functional; conditions: MCF7, 48 h, read-out: GI
[28] = system: EKVX; experiment: Growth inhibition of human EKVX cells assessed as cell growth inhibition at 10 uM incubated for 48 hrs by sulforhodamine B assay; format: functional; conditions: read-out: GI
[29] = system: NCI-H322M; experiment: Growth inhibition of human NCI-H322M assessed as cell growth inhibition at 10 uM incubated for 48 hrs by sulforhodamine B assay; format: functional; conditions: read-out: GI

Class 1 histone deacetylase (Homo sapiens), sequence (O15379 whole entry, looked up): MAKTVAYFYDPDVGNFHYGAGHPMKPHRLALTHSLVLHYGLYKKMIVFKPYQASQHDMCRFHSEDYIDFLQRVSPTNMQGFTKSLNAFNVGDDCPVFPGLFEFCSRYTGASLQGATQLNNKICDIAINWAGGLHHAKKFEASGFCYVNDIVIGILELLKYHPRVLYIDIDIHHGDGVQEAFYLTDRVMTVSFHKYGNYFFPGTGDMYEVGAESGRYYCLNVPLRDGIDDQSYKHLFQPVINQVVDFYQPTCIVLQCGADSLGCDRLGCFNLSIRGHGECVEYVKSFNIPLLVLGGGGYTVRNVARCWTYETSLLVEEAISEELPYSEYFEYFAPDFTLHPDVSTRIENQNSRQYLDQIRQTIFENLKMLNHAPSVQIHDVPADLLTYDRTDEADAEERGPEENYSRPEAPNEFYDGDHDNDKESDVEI
Class 1 histone deacetylase (Homo sapiens), sequence (Q13547 whole entry, looked up): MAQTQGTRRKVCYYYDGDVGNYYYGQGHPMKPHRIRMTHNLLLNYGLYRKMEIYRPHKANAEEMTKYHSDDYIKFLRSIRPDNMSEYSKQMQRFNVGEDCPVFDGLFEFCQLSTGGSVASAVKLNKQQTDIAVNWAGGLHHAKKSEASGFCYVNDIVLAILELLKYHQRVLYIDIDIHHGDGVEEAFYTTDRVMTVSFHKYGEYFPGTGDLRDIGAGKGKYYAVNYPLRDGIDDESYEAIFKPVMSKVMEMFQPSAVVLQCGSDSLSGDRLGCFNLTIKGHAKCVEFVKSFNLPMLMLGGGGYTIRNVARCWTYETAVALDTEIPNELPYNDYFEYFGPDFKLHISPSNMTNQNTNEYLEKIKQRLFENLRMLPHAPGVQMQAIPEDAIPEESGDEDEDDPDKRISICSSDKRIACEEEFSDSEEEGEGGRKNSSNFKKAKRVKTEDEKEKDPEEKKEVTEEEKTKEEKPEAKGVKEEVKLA
Class 1 histone deacetylase (Homo sapiens), sequence (Q92769 whole entry, looked up): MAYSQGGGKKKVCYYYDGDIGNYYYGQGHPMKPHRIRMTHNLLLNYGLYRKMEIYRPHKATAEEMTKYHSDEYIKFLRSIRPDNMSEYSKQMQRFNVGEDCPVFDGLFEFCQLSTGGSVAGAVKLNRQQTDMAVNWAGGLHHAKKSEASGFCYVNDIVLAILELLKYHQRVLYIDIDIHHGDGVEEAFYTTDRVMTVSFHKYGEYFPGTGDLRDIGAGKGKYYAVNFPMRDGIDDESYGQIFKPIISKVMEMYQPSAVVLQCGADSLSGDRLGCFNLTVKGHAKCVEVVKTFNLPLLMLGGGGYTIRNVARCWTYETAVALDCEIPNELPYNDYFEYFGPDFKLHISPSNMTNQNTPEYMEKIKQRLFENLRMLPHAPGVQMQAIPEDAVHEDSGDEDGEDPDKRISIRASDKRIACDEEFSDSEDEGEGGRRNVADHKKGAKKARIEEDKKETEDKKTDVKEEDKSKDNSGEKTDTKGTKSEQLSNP
Class 1 histone deacetylase (Homo sapiens), sequence (Q9BY41 whole entry, looked up): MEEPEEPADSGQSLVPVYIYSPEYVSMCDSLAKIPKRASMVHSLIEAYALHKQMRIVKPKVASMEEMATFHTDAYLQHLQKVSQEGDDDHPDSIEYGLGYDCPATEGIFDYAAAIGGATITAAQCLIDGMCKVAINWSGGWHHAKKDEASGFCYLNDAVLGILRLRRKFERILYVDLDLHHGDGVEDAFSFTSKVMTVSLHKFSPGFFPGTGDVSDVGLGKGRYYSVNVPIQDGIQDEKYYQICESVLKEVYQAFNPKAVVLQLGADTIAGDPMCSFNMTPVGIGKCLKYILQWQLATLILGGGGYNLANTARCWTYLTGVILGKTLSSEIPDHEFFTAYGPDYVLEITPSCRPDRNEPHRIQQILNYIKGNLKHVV
Histone deacetylase 8, sequence (Q9BY41 whole entry, canonical isoform): as the sequence (Q9BY41 whole entry, looked up) above
Histone deacetylase 1, sequence (Q13547 whole entry): as the sequence (Q13547 whole entry, looked up) above

Molecule `Nc1cc(F)ccc1NC(=O)c1ccc(CNC(=O)/C=C2\NC(=O)c3ccccc32)cc1` has an inhibition of growth at 10 µM [1] of 57.6%, an inhibition of growth at 10 µM [2] of 27.8% and an inhibition of growth at 10 µM [3] of 26.8%. The Ratio IC50 [4] was 10, the clearance [5] was 21.3 mL/min/kg and the AUC(0-inf) [6] was 1740 ng·h/mL. For the same molecule, the half-life at 1 µM [7] was 3.35 h, the inhibition of growth at 10 µM [8] was 42% and the inhibition of growth at 10 µM [9] was 59.8%. It also gave a microsomal CLint at 1 µM [10] of 6.92 µL/min/mg, a microsomal CLint at 1 µM [11] of 11.7 µL/min/mg and an inhibition of growth at 10 µM [12] of 9.71%. The inhibition of growth at 10 µM [13] was 57.8%, the inhibition of growth at 10 µM [14] was 17.5% and the inhibition of growth at 10 µM [15] was 55.9%. It also gave an IC50 [16] of 65.1 nM, a Ratio IC50 [17] of 17 and an inhibition of growth at 10 µM [18] of 20.4%. For the same molecule, the inhibition [19] was “Dose-dependent effect”, the inhibition of growth at 10 µM [20] was 30.8% and the AUC(0-t) [21] was 781 ng·h/mL. The IC50 [22] was 1080 nM, the inhibition of growth at 10 µM [23] was 70.7% and the inhibition of growth at 10 µM [24] was 50.1%. The half-life [25] was 0.39 h, the inhibition of growth at 10 µM [26] was 63% and the inhibition of growth at 10 µM [27] was 35.5%. The inhibition of growth at 10 µM [28] was 11.7% and the inhibition of growth at 10 µM [29] was 14.2%.
